Laboratory results from ChEMBL document CHEMBL1926614, “Substituted thiazoles V. synthesis and antitumor activity of novel thiazolo[2,3-b]quinazoline and pyrido[4,3-d]thiazolo[3,2-a]pyrimidine analogues” (2012).

Assays:
Format in all cases: functional
HCC 2998 = assay: Growth inhibition of human HCC2998 cells at 10 uM after 48 hrs by coulter counting; settings: HCC 2998, 48 h, read-out: GI
Summary of the method: (§1)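 Single-dose primary screen across the full NCI 60-cell-line panel. Stocks were made in DMSO and diluted in PBS to a final DMSO below 1%. Cultures at 6 × 10⁴ cells/ml were run in duplicate wells alongside PBS/DMSO vehicle controls at 37 °C in humidified 5% CO₂. Data were expressed as percent growth of treated cells.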

CCRF-CEM = assay: Growth inhibition of human CCRF-CEM cells at 10 uM after 48 hrs by coulter counting; settings: read-out: GI; summary of the method: as §1
IGROV-1 = assay: Growth inhibition of human IGROV1 cells at 10 uM after 48 hrs by coulter counting; settings: IGROV-1, 48 h, read-out: GI; summary of the method: as §1
RPMI-8226 = assay: Growth inhibition of human RPMI8226 cells at 10 uM after 48 hrs by coulter counting; settings: RPMI-8226, 48 h, read-out: GI; summary of the method: as §1
U-251 = assay: Growth inhibition of human U251 cells at 10 uM after 48 hrs by coulter counting; settings: U-251, 48 h, read-out: GI
Summary of the method: (§2)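 Single-dose screen in the NCI 60 human tumor cell line panel (nine subpanels). Compounds dissolved in DMSO and diluted in phosphate buffered saline, keeping final DMSO below 1%. Added in duplicate wells to cells at 6 × 10⁴ cells/ml. Controls held PBS and DMSO at matching dilutions. Incubated at 37 °C, humidified, 5% CO₂. Reported as percent growth of treated cells.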

EKVX = assay: Growth inhibition of human EKVX cells at 10 uM after 48 hrs by coulter counting; settings: read-out: GI; summary of the method: as §1
SK-MEL-2 = assay: Growth inhibition of human SK-MEL-2 cells at 10 uM after 48 hrs by coulter counting; settings: SK-MEL-2, 48 h, read-out: GI; summary of the method: as §1
NCI-H226 = assay: Growth inhibition of human NCI-H226 cells at 10 uM after 48 hrs by coulter counting; settings: NCI-H226, 48 h, read-out: GI; summary of the method: as §1
SF-539 = assay: Growth inhibition of human SF539 cells at 10 uM after 48 hrs by coulter counting; settings: SF-539, 48 h, read-out: GI; summary of the method: as §1
NCI-H522 = assay: Growth inhibition of human NCI-H522 cells at 10 uM after 48 hrs by coulter counting; settings: NCI-H522, 48 h, read-out: GI; summary of the method: as §1
HOP-62 = assay: Growth inhibition of human HOP62 cells at 10 uM after 48 hrs by coulter counting; settings: HOP-62, 48 h, read-out: GI; summary of the method: as §1
MOLT-4 = assay: Growth inhibition of human MOLT4 cells at 10 uM after 48 hrs by coulter counting; settings: MOLT-4, 48 h, read-out: GI; summary of the method: as §1
DU-145 = assay: Growth inhibition of human DU145 cells at 10 uM after 48 hrs by coulter counting; settings: DU-145, 48 h, read-out: GI; summary of the method: as §1
BT-549 = assay: Growth inhibition of human BT549 cells at 10 uM after 48 hrs by coulter counting; settings: BT-549, 48 h, read-out: GI; summary of the method: as §1
UACC-257 = assay: Growth inhibition of human UACC257 cells at 10 uM after 48 hrs by coulter counting; settings: UACC-257, 48 h, read-out: GI; summary of the method: as §2
UO-31 = assay: Growth inhibition of human UO31 cells at 10 uM after 48 hrs by coulter counting; settings: UO-31, 48 h, read-out: GI; summary of the method: as §2
M14 = assay: Growth inhibition of human M14 cells at 10 uM after 48 hrs by coulter counting; settings: M14, 48 h, read-out: GI; summary of the method: as §1
MCF7 = assay: Growth inhibition of human MCF7 cells at 10 uM after 48 hrs by coulter counting; settings: MCF7, 48 h, read-out: GI; summary of the method: as §1
SK-MEL-5 = assay: Growth inhibition of human SK-MEL-5 cells at 10 uM after 48 hrs by coulter counting; settings: SK-MEL-5, 48 h, read-out: GI; summary of the method: as §1
KM12 = assay: Growth inhibition of human KM12 cells at 10 uM after 48 hrs by coulter counting; settings: KM12, 48 h, read-out: GI; summary of the method: as §1
HL-60(TB) = assay: Growth inhibition of human HL-60(TB) cells at 10 uM after 48 hrs by coulter counting; settings: HL-60, 48 h, read-out: GI
Summary of the method: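 Test compound was dissolved in DMSO and diluted in phosphate-buffered saline to a final DMSO level below 1%. Dilutions were plated in duplicate with cell culture at 6 × 10⁴ cells/ml. Vehicle controls held PBS and DMSO at matching dilutions. Incubation was at 37 °C, humidified, under 5% CO₂. Data were reported as percent growth of treated cells.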

CAKI-1 = assay: Growth inhibition of human Caki1 cells at 10 uM after 48 hrs by coulter counting; settings: CAKI-1, 48 h, read-out: GI; summary of the method: as §1
SNB-75 = assay: Growth inhibition of human SNB75 cells at 10 uM after 48 hrs by coulter counting; settings: SNB-75, 48 h, read-out: GI; summary of the method: as §1
A549 = assay: Growth inhibition of human A549 cells at 10 uM after 48 hrs by coulter counting; settings: A549, 48 h, read-out: GI; summary of the method: as §1
A498 = assay: Growth inhibition of human A498 cells at 10 uM after 48 hrs by coulter counting; settings: A498, 48 h, read-out: GI; summary of the method: as §1
SF-295 = assay: Growth inhibition of human SF295 cells at 10 uM after 48 hrs by coulter counting; settings: SF-295, 48 h, read-out: GI; summary of the method: as §1
NCI-H460 = assay: Growth inhibition of human NCI-H460 cells at 10 uM after 48 hrs by coulter counting; settings: NCI-H460, 48 h, read-out: GI; summary of the method: as §1
NCI-H23 = assay: Growth inhibition of human NCI-H23 cells at 10 uM after 48 hrs by coulter counting; settings: NCI-H23, 48 h, read-out: GI; summary of the method: as §1
NCI/ADR-RES = assay: Growth inhibition of human NCI/ADR-RES cells at 10 uM after 48 hrs by coulter counting; settings: read-out: GI; summary of the method: as §1
K562 = assay: Growth inhibition of human K562 cells at 10 uM after 48 hrs by coulter counting; settings: K562, 48 h, read-out: GI; summary of the method: as §1
HT-29 = assay: Growth inhibition of human HT-29 cells at 10 uM after 48 hrs by coulter counting; settings: HT-29, 48 h, read-out: GI; summary of the method: as §1
LOX IMVI = assay: Growth inhibition of human LOXIMVI cells at 10 uM after 48 hrs by coulter counting; settings: read-out: GI; summary of the method: as §1
SF-268 = assay: Growth inhibition of human SF268 cells at 10 uM after 48 hrs by coulter counting; settings: SF-268, 48 h, read-out: GI; summary of the method: as §1
OVCAR-4 = assay: Growth inhibition of human OVCAR4 cells at 10 uM after 48 hrs by coulter counting; settings: OVCAR-4, 48 h, read-out: GI; summary of the method: as §1
SK-MEL-28 = assay: Growth inhibition of human SK-MEL-28 cells at 10 uM after 48 hrs by coulter counting; settings: SK-MEL-28, 48 h, read-out: GI; summary of the method: as §1
UACC-62 = assay: Growth inhibition of human UACC62 cells at 10 uM after 48 hrs by coulter counting; settings: UACC-62, 48 h, read-out: GI; summary of the method: as §2
T47D = assay: Growth inhibition of human T47D cells at 10 uM after 48 hrs by coulter counting; settings: read-out: GI; summary of the method: as §2
SNB-19 = assay: Growth inhibition of human SNB19 cells at 10 uM after 48 hrs by coulter counting; settings: SNB-19, 48 h, read-out: GI; summary of the method: as §1
HCT-116 = assay: Growth inhibition of human HCT116 cells at 10 uM after 48 hrs by coulter counting; settings: HCT-116, 48 h, read-out: GI; summary of the method: as §1
ACHN = assay: Growth inhibition of human ACHN cells at 10 uM after 48 hrs by coulter counting; settings: read-out: GI; summary of the method: as §1
[1] = Growth inhibition of human NCI-322M cells at 10 uM after 48 hrs by coulter counting; settings: read-out: GI; summary of the method: as §1
MDA-MB-435 = assay: Growth inhibition of human MDA-MB-435 cells at 10 uM after 48 hrs by coulter counting; settings: MDA-MB-435, 48 h, read-out: GI; summary of the method: as §1

**Q.** For COc1ccc(/C=C2\CCCC3=C2N=C2SC=CN2C3c2ccc(OC)c(OC)c2)cc1OC (configuration not stated), which inhibition of growth at 10 µM (HCC 2998) is on record?
**A.** 14.9%

**Q.** And the inhibition of growth at 10 µM (CCRF-CEM)?
**A.** > 10%

**Q.** What about the inhibition of growth at 10 µM (IGROV-1) of the same compound?
**A.** > 10%

**Q.** And the inhibition of growth at 10 µM (RPMI-8226)?
**A.** > 10%

**Q.** And the inhibition of growth at 10 µM (U-251)?
**A.** > 10%

**Q.** And the inhibition of growth at 10 µM (EKVX)?
**A.** > 10%

**Q.** What about the inhibition of growth at 10 µM (SK-MEL-2) of the same compound?
**A.** > 10%

**Q.** What about the inhibition of growth at 10 µM (NCI-H226) of the same compound?
**A.** > 10%

**Q.** And the inhibition of growth at 10 µM (SF-539)?
**A.** > 10%

**Q.** And the inhibition of growth at 10 µM (NCI-H522)?
**A.** 10.3%

**Q.** What about the inhibition of growth at 10 µM (HOP-62) of the same compound?
**A.** > 10%

**Q.** What about the inhibition of growth at 10 µM (MOLT-4) of the same compound?
**A.** > 10%

**Q.** And the inhibition of growth at 10 µM (DU-145)?
**A.** > 10%

**Q.** And the inhibition of growth at 10 µM (BT-549)?
**A.** > 10%

**Q.** What about the inhibition of growth at 10 µM (UACC-257) of the same compound?
**A.** 10.5%

**Q.** And the inhibition of growth at 10 µM (UO-31)?
**A.** 27.9%

**Q.** What about the inhibition of growth at 10 µM (M14) of the same compound?
**A.** > 10%

**Q.** And the inhibition of growth at 10 µM (MCF7)?
**A.** > 10%

**Q.** And the inhibition of growth at 10 µM (SK-MEL-5)?
**A.** > 10%

**Q.** What about the inhibition of growth at 10 µM (KM12) of the same compound?
**A.** > 10%

**Q.** And the inhibition of growth at 10 µM (HL-60(TB))?
**A.** 17.5%

**Q.** What about the inhibition of growth at 10 µM (CAKI-1) of the same compound?
**A.** > 10%

**Q.** And the inhibition of growth at 10 µM (SNB-75)?
**A.** 12.4%

**Q.** What about the inhibition of growth at 10 µM (A549) of the same compound?
**A.** > 10%

**Q.** What about the inhibition of growth at 10 µM (A498) of the same compound?
**A.** > 10%

**Q.** What about the inhibition of growth at 10 µM (SF-295) of the same compound?
**A.** > 10%

**Q.** What about the inhibition of growth at 10 µM (NCI-H460) of the same compound?
**A.** > 10%

**Q.** And the inhibition of growth at 10 µM (NCI-H23)?
**A.** > 10%

**Q.** And the inhibition of growth at 10 µM (NCI/ADR-RES)?
**A.** > 10%

**Q.** And the inhibition of growth at 10 µM (K562)?
**A.** > 10%

**Q.** And the inhibition of growth at 10 µM (HT-29)?
**A.** > 10%

**Q.** And the inhibition of growth at 10 µM (LOX IMVI)?
**A.** 16.4%

**Q.** What about the inhibition of growth at 10 µM (SF-268) of the same compound?
**A.** > 10%

**Q.** What about the inhibition of growth at 10 µM (OVCAR-4) of the same compound?
**A.** > 10%

**Q.** And the inhibition of growth at 10 µM (SK-MEL-28)?
**A.** > 10%

**Q.** And the inhibition of growth at 10 µM (UACC-62)?
**A.** > 10%

**Q.** What about the inhibition of growth at 10 µM (T47D) of the same compound?
**A.** > 10%

**Q.** What about the inhibition of growth at 10 µM (SNB-19) of the same compound?
**A.** > 10%

**Q.** What about the inhibition of growth at 10 µM (HCT-116) of the same compound?
**A.** > 10%

**Q.** What about the inhibition of growth at 10 µM (ACHN) of the same compound?
**A.** > 10%

**Q.** What about the inhibition of growth at 10 µM [1] of the same compound?
**A.** > 10%

**Q.** What about the inhibition of growth at 10 µM (MDA-MB-435) of the same compound?
**A.** > 10%
